Activity calls are given as the source filed them. No cut-off for these calls is given here.

By IC50 is commonly meant the concentration at which inhibition is half-maximal. Read a low IC50 as greater potency in that assay.

The nature of data set [1]: Cytotoxicity against mouse NIH/3T3 cells after 72 hrs by cyquant cells. It is filed as cell-based. Particulars: NIH3T3, 72 h. An outline of the steps: (§1)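 CyQuant proliferation assay after 72 h compound exposure of cultured cells; relative viability normalized to DMSO-treated control; IC50 values derived. Glioma lines grown in RPMI or DMEM with 10% FBS and 1% nonessential amino acids.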

In data set [2] the test system is U-251. As to the kind of experiment: Antiproliferative activity against human U251MG cells at 5 uM for 72 hrs by cyquant assay. It is filed as functional. An outline of the steps:
as §1

For data set [3], the target named is Signal transducer and activator of transcription 3 (Mus musculus) (UniProt P42227). Nature of the data set: Inhibition of Stat3 dimer DNA binding activity in mouse NIH3T3/vSrc nuclear extract at 5 uM preincubated for 30 mins followed by addition of radiolabeled probe hSIE for 30 mins by EMSA. In general terms: A gel shift assay detects complexes by their altered migration in electrophoresis.

In data set [4] the target is T1, Signal transducer and activator of transcription 1 (Mus musculus) (UniProt P42225).
T1 sequence (whole entry): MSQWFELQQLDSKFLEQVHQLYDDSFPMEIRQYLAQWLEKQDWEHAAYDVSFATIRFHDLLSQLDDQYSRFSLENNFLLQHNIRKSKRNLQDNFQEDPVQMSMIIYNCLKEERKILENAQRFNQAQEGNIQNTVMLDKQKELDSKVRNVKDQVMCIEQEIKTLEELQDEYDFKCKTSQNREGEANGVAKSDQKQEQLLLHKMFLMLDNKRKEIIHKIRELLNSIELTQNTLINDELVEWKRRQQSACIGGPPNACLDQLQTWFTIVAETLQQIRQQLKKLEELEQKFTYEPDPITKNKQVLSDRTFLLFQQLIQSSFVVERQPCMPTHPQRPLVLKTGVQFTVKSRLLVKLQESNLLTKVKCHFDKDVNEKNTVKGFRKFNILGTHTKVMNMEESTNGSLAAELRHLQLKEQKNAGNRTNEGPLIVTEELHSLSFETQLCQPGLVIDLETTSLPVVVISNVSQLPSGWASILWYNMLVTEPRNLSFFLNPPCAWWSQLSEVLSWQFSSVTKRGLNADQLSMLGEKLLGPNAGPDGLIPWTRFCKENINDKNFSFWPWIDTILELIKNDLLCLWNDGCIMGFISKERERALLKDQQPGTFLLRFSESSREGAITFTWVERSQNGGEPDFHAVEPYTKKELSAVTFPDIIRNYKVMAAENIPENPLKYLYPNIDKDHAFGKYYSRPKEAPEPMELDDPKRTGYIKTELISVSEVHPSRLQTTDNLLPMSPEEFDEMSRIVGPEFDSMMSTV
As to the kind of experiment: Inhibition of Stat1 dimer DNA binding activity in EGF-stimulated mouse NIH3T3 nuclear extract expressing human EGFR at 5 uM preincubated for 30 mins followed by addition of radiolabeled probe hSIE for 30 mins by EMSA.

Data set [5] concerns the target T2, Signal transducer and activator of transcription 3 (Homo sapiens, UniProt P40763). As to the kind of experiment: Inhibition of Stat3 activity in human U251MG cells assessed as phosphorylated Stat3 level after 2 hrs by immunoblot analysis. It is filed as cell-based. The settings on record: U-251. An outline of the steps: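 U251MG cells treated with 5 μM compound for 0–24 h, or with 0–5 μM for 2 h. Whole-cell lysates immunoblotted for pStat3, Stat3, GAPDH. Control was 0.025% DMSO-treated cells.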
(In general: A western blot detects proteins with antibodies after separation by electrophoresis.)

Data set [6] is described as follows: Antiproliferative activity against human U251MG cells for 72 hrs by cyquant assay. Particulars: U-251, 72 h. Format: functional, cell-based. In outline: as §1
The target of data set [7] is T3, Signal transducer and activator of transcription 1/ 3 (Mus musculus) (UniProt P42227+P42225). Particulars: NIH3T3, 5 uM.
Data set [8] addresses Signal transducer and activator of transcription 3 (Mus musculus) (UniProt P42227). The settings on record: NIH3T3, 5 uM.
Data set [9] has as its target T2, Signal transducer and activator of transcription 3. Particulars: U-251, 5 uM.
For data set [10], the system named is MDA-MB-231. As to the kind of experiment: Antiproliferative activity against human MDA-MB-231 cells at 5 uM for 72 hrs by cyquant assay. Format: functional, cell-based.
Data set [11] has as its system SF-295. Nature of the data set: Antiproliferative activity against human SF295 cells at 5 uM for 72 hrs by cyquant assay. It is filed as functional, cell-based.
Data set [12] in a line: Cytotoxicity against mouse NIH/3T3 cells at 5uM after 72 hrs by cyquant cells. Format: cell-based. Particulars: nih3t3, 72 h. In outline: as §1
In data set [13] the target is T3, Signal transducer and activator of transcription 1/ 3 (Mus musculus). Nature of the data set: Inhibition of Stat1:Stat3 dimer DNA binding activity in EGF-stimulated mouse NIH3T3 nuclear extract expressing human EGFR assessed as residual activity at 5 uM preincubated for 30 mins followed by addition of radiolabeled probe hSIE for 30 mins by EMSA. Format: cell-free.

Data set [14] addresses Signal transducer and activator of transcription 3 (Mus musculus) (UniProt P42227). Nature of the data set: Inhibition of Stat3 dimer DNA binding activity in EGF-stimulated mouse NIH3T3 nuclear extract expressing human EGFR assessed as residual activity at 5 uM preincubated for 30 mins followed by addition of radiolabeled probe hSIE for 30 mins by EMSA.
Data set [15] addresses T1, Signal transducer and activator of transcription 1 (Mus musculus). Nature of the data set: Inhibition of Stat1 dimer DNA binding activity in EGF-stimulated mouse NIH3T3 nuclear extract expressing human EGFR assessed as residual activity at 5 uM preincubated for 30 mins followed by addition of radiolabeled probe hSIE for 30 mins by EMSA.
For data set [16], the system named is NIH3T3. As to the kind of experiment: Inhibition of Stat5 dimer DNA binding activity in EGF-stimulated mouse NIH3T3 nuclear extract expressing human EGFR at 5 uM preincubated for 30 mins followed by addition of radiolabeled probe MGFe for 30 mins by EMSA. It is filed as cell-free.
Data set [17] has as its target T2, Signal transducer and activator of transcription 3. Nature of the data set: Inhibition of Stat3 activity in human U251MG cells assessed as phosphorylated Stat3 level at 5 uM by immunoblot analysis. Particulars: U-251, TDE = time-dependent effect. It is filed as cell-based.
In data set [18] the target is T1, Signal transducer and activator of transcription 1 (Mus musculus). Nature of the data set: Modulation of EGF-induced Stat1 phosphorylation in mouse NIH3T3 cells expressing human EGFR at 5 uM preincubated for 3 hrs followed by stimulation with 1 ug/ml EGF for 12 mins by immunoblot analysis. Format: cell-based. In outline:
(§2)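 Whole-cell lysates of equal total protein from NIH3T3/hEGFR fibroblasts, pretreated with or without 5 μM compound (control 0.025% DMSO) for 3 h, then stimulated with 1 μg/ml EGF for 12 min. SDS-PAGE immunoblotting for pStat1/Stat1 and pStat5/Stat5 with β-actin or GAPDH loading controls. Representative of 2–4 independent determinations.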

For data set [19], the system named is NIH3T3. As to the kind of experiment: Modulation of EGF-induced Stat5 phosphorylation in mouse NIH3T3 cells expressing human EGFR at 5 uM preincubated for 3 hrs followed by stimulation with 1 ug/ml EGF for 12 mins by immunoblot analysis. Format: cell-based. An outline of the steps:
as §2

The target in data set [20] is Mitogen-activated protein kinase 1 and 3 (ERK2 and ERK1) (Mus musculus) (UniProt P63085+Q63844). Nature of the data set: Modulation of EGF-induced Erk1/2 phosphorylation in mouse NIH3T3 cells expressing human EGFR at 5 uM preincubated for 3 hrs followed by stimulation with 1 ug/ml EGF for 12 mins by immunoblot analysis. Format: cell-based. An outline of the steps: (§3)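 NIH3T3/hEGFR fibroblasts pretreated with or without 5 μM compound for 3 h, then stimulated with 1 μg/ml EGF for 12 min. Whole-cell lysates of equal total protein immunoblotted for phospho and total Stat3, Stat1, Stat5, Erk1/2. Controls were 0.025% DMSO-treated cells. Representative of 2–4 independent determinations.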

Data set [21] concerns the target Signal transducer and activator of transcription 3 (Mus musculus) (UniProt P42227). As to the kind of experiment: Inhibition of EGF-induced Stat3 phosphorylation in mouse NIH3T3 cells expressing human EGFR at 5 uM preincubated for 3 hrs followed by stimulation with 1 ug/ml EGF for 12 mins by immunoblot analysis. It is filed as cell-based. In outline: as §3
The target in data set [22] is RAC-alpha serine/threonine-protein kinase (Homo sapiens) (UniProt P31749). As to the kind of experiment: Modulation of Akt phosphorylation in human U251MG cells at 5 uM after 0.5 to 24 hrs by immunoblot analysis. Format: cell-based. Particulars: U-251. In outline: (§4)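 U251MG cells treated with 5 μM compound for 0–24 h; whole-cell lysates of equal total protein immunoblotted. Controls were 0.025% DMSO-treated cells. Representative of 2–4 independent determinations.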

For data set [23], the target named is Mitogen-activated protein kinase; ERK1/ERK2 (Homo sapiens) (UniProt P27361+P28482). Nature of the data set: Modulation of Erk1/2 phosphorylation in human U251MG cells at 5 uM after 0.5 to 24 hrs by immunoblot analysis. It is filed as cell-based. The settings on record: U-251. An outline of the steps: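 U251MG glioma cells (RPMI or DMEM, 10% FBS, 1% nonessential amino acids) treated with 5 μM compound for 0–24 h; 0.025% DMSO control. Whole-cell lysates of equal total protein immunoblotted for pErk1/2, Erk1/2, pJAK2 and JAK2 with β-actin or GAPDH loading controls. Representative of 2–4 independent determinations.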

The subject of data set [24] is U-251. Nature of the data set: Effect on SOCS3 expression in human U251MG cells at 5 uM after 0.5 to 24 hrs by immunoblot analysis. It is filed as functional, cell-based. In outline: as §4
Data set [25] relates to U-251. Nature of the data set: Effect on PTP1B expression in human U251MG cells at 5 uM after 0.5 to 24 hrs by immunoblot analysis. Format: functional, cell-based. In outline:
as §4

Data set [26] concerns the target T2, Signal transducer and activator of transcription 3. Nature of the data set: Inhibition of orthovandate-induced Stat3 phosphorylation in human U251MG cells at 5 uM for 3 hrs by immunoblot analysis in presence of 10 to 300 uM orthovandate. The settings on record: U-251. It is filed as cell-based. In outline:
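U251MG cells treated with 5 μM compound for 3 h without or with 10–300 μM Na3VO4. Whole-cell lysates of equal total protein immunoblotted for pStat3 and Stat3. Controls were 0.025% DMSO. Representative of 2–4 determinations.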

Data set [27] has as its system MDA-MB-231. As to the kind of experiment: Antiproliferative activity against human MDA-MB-231 cells for 72 hrs by cyquant assay. Format: functional, cell-based. The settings on record: MDA-MB-231, 72 h. In outline: as §1
Data set [28] in a line: Antiproliferative activity against human U373MG cells for 72 hrs by cyquant assay. It is filed as functional, cell-based, U-373MG ATCC. The settings on record: U373 MG. In outline:
as §1

The nature of data set [29]: Antiproliferative activity against human SF295 cells for 72 hrs by cyquant assay. Particulars: SF-295, 72 h. Format: functional, cell-based. In outline:
as §1

For data set [30], the system named is U-251. Nature of the data set: Antimitotic activity in human U251MG cells assessed as defect in chromatid structure at 0.1 uM after 15 hrs confocal microscopic analysis. It is filed as functional, cell-based. In outline: (§5)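 U251MG on coverslips synchronized by double thymidine block (2 mM), released 9 h, treated 15 h (8 μM; paclitaxel 100 nM). Fixed 4% paraformaldehyde, digitonin-permeabilized, BSA-blocked, stained for β-tubulin and MAP1B with DAPI counterstain; chromatid structure and segregation scored by confocal microscopy.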

Data set [31] has as its system U-251. As to the kind of experiment: Antimitotic activity in human U251MG cells assessed as defect in sister chromatid segragation at 0.1 uM after 15 hrs confocal microscopic analysis. It is filed as functional, cell-based. In outline: as §5
Data set [32] has as its system U-251. Nature of the data set: Induction of apoptosis in human U251MG cells assessed as PARP level at […] after 24 to 48 hrs by immunoblot analysis. It is filed as functional, cell-based.
The subject of data set [33] is U-251. As to the kind of experiment: Induction of apoptosis in human U251MG cells assessed as cleaved caspase-3 level at […] after 24 to 48 hrs by immunoblot analysis. Format: functional, cell-based.

T2 sequence (P40763 whole entry): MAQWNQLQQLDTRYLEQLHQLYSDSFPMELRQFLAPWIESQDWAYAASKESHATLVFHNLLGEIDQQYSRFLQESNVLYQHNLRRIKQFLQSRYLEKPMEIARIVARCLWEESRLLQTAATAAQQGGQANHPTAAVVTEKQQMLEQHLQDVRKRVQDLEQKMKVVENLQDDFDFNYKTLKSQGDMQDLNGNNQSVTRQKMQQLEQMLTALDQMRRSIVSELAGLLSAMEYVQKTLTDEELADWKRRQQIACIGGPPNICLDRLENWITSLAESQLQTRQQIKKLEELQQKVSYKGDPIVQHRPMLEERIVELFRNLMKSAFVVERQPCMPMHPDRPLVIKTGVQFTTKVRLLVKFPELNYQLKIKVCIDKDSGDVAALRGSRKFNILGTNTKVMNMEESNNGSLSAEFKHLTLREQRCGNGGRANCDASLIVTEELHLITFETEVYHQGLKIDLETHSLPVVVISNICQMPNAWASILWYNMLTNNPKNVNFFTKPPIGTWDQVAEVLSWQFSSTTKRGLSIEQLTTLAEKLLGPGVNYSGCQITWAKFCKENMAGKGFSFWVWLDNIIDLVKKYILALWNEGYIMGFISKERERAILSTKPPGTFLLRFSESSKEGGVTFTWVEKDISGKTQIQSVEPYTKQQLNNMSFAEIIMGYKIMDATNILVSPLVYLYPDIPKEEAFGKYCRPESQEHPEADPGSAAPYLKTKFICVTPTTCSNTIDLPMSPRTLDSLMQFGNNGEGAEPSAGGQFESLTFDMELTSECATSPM
Chain of Signal transducer and activator of transcription 3 (Mus musculus) (P42227 whole entry): as the sequence (P40763 whole entry) above, with E760D counted along it
Chain of RAC-alpha serine/threonine-protein kinase (Homo sapiens) (P31749 whole entry): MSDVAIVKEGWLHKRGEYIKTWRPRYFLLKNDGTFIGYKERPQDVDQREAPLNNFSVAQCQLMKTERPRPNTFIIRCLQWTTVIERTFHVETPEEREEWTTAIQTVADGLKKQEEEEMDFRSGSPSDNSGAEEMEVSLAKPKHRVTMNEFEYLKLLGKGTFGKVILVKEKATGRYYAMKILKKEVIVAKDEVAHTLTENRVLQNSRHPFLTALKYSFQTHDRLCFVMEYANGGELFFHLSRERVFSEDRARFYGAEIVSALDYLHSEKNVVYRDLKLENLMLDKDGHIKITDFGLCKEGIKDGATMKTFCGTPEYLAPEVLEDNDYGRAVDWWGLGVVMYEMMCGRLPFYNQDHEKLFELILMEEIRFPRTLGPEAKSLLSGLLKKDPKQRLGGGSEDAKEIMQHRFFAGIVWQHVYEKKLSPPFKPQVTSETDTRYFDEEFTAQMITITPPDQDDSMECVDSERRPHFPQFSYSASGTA
Chain of Mitogen-activated protein kinase 1 and 3 (ERK2 and ERK1) (Mus musculus) (P63085 whole entry, looked up): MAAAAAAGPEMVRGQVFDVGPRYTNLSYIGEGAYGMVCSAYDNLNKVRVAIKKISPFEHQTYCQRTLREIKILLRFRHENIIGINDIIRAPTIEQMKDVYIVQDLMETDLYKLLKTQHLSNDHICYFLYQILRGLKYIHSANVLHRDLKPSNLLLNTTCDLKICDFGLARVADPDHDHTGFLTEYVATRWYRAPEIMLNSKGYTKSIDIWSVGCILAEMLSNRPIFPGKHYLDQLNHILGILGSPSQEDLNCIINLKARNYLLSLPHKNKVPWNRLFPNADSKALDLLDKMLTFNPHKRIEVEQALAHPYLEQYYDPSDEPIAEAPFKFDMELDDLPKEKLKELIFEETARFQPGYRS
Chain of Mitogen-activated protein kinase 1 and 3 (ERK2 and ERK1) (Mus musculus) (Q63844 whole entry, looked up): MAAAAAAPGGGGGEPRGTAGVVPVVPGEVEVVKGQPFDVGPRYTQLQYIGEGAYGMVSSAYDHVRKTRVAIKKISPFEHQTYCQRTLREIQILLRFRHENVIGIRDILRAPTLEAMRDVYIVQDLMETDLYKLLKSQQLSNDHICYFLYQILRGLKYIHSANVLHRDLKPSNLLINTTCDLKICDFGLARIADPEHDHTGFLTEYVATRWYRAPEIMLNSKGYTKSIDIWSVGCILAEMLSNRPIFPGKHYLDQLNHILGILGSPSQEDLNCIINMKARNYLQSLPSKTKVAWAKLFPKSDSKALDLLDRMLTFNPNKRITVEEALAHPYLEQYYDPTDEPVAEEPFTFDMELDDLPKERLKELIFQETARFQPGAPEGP
Chain of Mitogen-activated protein kinase; ERK1/ERK2 (Homo sapiens) (P27361 whole entry, looked up): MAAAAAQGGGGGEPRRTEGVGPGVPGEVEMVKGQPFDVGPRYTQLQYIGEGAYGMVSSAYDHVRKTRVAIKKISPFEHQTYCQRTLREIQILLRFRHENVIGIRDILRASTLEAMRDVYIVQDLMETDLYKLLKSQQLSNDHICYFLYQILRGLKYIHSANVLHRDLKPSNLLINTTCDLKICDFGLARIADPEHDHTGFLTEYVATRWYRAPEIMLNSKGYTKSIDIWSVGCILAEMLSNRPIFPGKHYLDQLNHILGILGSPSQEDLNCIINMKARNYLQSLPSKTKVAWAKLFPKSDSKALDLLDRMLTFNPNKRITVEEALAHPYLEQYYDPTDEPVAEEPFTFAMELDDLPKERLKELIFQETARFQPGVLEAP
Chain of Mitogen-activated protein kinase; ERK1/ERK2 (Homo sapiens) (P28482 whole entry, looked up): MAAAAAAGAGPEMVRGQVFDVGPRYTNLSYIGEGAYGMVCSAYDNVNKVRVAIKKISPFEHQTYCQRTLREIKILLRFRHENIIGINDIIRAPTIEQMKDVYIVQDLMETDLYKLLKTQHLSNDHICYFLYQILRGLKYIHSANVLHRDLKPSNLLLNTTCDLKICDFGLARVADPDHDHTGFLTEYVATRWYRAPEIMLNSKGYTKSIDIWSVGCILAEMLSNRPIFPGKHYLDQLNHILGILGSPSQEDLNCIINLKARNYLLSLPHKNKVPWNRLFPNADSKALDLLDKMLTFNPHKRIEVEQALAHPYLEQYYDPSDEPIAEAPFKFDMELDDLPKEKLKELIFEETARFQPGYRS

On to `CC(C)=CCC/C(C)=C/C(=O)OCC1=C2/C(=C\[C@@]3(C)CC[C@](O)(O3)[C@H](C)C[C@@H]2O)OC1=O`, for which the IC50 is more than 5 µM in [1] and 1 µM in data set [6]. The inhibition result in data set [2], in data set [3], in data set [4], in data set [7] and in data set [8] was “Active” in each case. Also, the inhibition result in data set [5] was “Dose-dependent effect”. Moreover, the inhibition result in [9] was “inactive”.

In the case of `C/C=C(/C)C(=O)O[C@H]1C[C@@H](C)[C@]2(O)CC[C@](C)(/C=C3/OC(=O)C(COC(C)=O)=C31)O2`, the IC50 in data set [1] was 11.8 µM; in data set [6], 3.3 µM; in [27], 7.4 µM; in [28], 10.4 µM; in data set [29] it was 8.6 µM. Also, the inhibition result in data set [2], in data set [10], in [11], in data set [3], in [21] and in data set [26] was “Active” each time. Besides, the Activity entry in data set [12] was “Toxic”; in [13], 61%; in data set [14] it was 47%; in data set [15], 60%. Moreover, the inhibition result in [16], in data set [4], in data set [18], in data set [19] and in data set [20] was “inactive” each time. Moreover, the inhibition result in [17] was “tde”. The outcome in data set [22], in [23], in data set [24] and in data set [25] was inactive.

As to `CC(=O)O[C@H]1C(=O)[C@@]2(C)[C@H]([C@H](OC(=O)c3ccccc3)[C@]3(O)C[C@H](OC(=O)[C@H](O)[C@@H](NC(=O)c4ccccc4)c4ccccc4)C(C)=C1C3(C)C)[C@]1(OC(C)=O)CO[C@@H]1C[C@@H]2O`, the result in data set [30], in data set [31], in data set [32] and in [33] was Active.
